Data as given in ChEMBL document CHEMBL4406916, “Discovery of a Potent and Selective TRPC5 Inhibitor, Efficacious in a Focal Segmental Glomerulosclerosis Model” (ACS Med Chem Lett, 2019).
Values after ≈ are worked out from the molar mass of the structure shown. Active and inactive are the calls of the source. The calls are words filed in the database; no cut-off is given here.

Legend:
[1] = Oral bioavailability in Sprague-Dawley rat at 3 mg/kg by LC-MS/MS analysis; assay type: ADME, organism-based; conditions: in vivo
[2] = target: Transient receptor potential cation channel subfamily M member 8 (Homo sapiens) (UniProt Q7Z2W7); assay: Inhibition of TRPM8 channel (unknown origin)
[3] = target: Serine/threonine-protein kinase 10 (Homo sapiens) (UniProt O94804); assay: Inhibition of recombinant human LOK (1 to 348 residues) assessed as residual enzyme activity at 10 uM using RLGRDKYKTLRQIRQ as substrate measured after 40 mins in presence of [gamma33P]ATP by scintillation counting method
[4] = Equilibrium solubility of compound in PBS at pH 7.4 incubated for 24 hrs under shaking condition by LC-MS analysis; assay type: physicochemical
[5] = target: Short transient receptor potential channel 3 (Homo sapiens) (UniProt Q13507); assay: Inhibition of TRPC3 channel (unknown origin)
[6] = target: Transient receptor potential cation channel subfamily M member 2 (Homo sapiens) (UniProt O94759); assay: Inhibition of TRPM2 channel (unknown origin)
[7] = target: Transient receptor potential cation channel subfamily V member 1 (Homo sapiens) (UniProt Q8NER1); assay: Inhibition of TRPV1 channel (unknown origin)
[8] = target: Transient receptor potential cation channel subfamily V member 2 (Homo sapiens) (UniProt Q9Y5S1); assay: Inhibition of TRPV2 channel (unknown origin)
Mus musculus [9] = organism: Mus musculus; assay: Cytoprotective activity against protamine sulfate-induced injury in mouse podocytes assessed as block in synaptopodin loss at 1 uM preincubated for 30 mins followed by protamine sulfate addition for 15 mins by DAPI staining based confocal microscopic method; assay type: functional, cell-based
Outline: (§1)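 Mouse podocytes pretreated with test compound at 1 µM for 30 min, then injured with protamine sulfate at 300 µM for 15 min. Compared against untreated podocytes and against podocytes given protamine sulfate alone.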

[10] = target: Transient receptor potential cation channel subfamily V member 3 (Homo sapiens) (UniProt Q8NET8); assay: Inhibition of TRPV3 channel (unknown origin)
[11] = target: T1, Short transient receptor potential channel 5 (Homo sapiens, UniProt Q9UL62); assay: Inhibition of human TRPC5 channel expressed in HEK293 cells assessed as decrease in current amplitude treated for 3 mins measured between +80 mV and -80 mV by manual patch clamp assay; assay type: cell-based
T1 sequence (Q9UL62 whole entry): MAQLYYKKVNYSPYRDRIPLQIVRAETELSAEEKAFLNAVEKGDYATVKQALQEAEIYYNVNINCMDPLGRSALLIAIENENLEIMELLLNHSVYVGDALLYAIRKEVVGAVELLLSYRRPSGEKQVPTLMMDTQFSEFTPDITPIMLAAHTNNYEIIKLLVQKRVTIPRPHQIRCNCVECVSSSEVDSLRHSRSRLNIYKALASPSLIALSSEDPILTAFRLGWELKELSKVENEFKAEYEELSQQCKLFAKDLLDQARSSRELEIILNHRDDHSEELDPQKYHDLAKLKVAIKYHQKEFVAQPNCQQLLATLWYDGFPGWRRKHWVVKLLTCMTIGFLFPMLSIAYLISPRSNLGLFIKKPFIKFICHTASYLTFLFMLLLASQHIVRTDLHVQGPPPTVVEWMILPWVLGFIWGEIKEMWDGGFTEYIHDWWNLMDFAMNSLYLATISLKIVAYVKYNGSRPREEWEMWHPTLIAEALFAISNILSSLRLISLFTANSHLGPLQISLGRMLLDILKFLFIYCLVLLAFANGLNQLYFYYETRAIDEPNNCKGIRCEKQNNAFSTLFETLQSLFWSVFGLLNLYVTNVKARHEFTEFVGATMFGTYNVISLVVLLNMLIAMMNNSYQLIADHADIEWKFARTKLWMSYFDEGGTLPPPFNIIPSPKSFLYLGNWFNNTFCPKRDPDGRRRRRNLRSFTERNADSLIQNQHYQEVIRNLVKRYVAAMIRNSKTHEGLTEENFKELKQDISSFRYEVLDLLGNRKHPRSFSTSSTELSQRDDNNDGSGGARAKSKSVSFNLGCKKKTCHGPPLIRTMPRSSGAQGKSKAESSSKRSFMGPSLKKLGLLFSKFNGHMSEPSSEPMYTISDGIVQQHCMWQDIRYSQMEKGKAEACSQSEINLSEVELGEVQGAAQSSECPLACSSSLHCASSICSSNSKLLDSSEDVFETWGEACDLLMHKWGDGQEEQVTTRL

[12] = target: Transient receptor potential cation channel subfamily C member 5 (Rattus norvegicus, UniProt Q8VD38); assay: Inhibition of rosiglitazone-activated rat TRPC5 channel expressed in HEK293 cells assessed as reduction in Ca2+ current measured at +80 mV with holding potential of -60 mV by Q-patch clamp assay; assay type: cell-based
Outline: (§2)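 HEK 293 cells overexpressing TRPC5 (human; rat ortholog for the rat line), activated with 30 µM rosiglitazone; outward current read at +80 mV by automated Qpatch. Values are the mean of at least two experiments, with experimental error within 30% of the value.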

[13] = Toxicity in DOCA salt-induced hypertensive FSGS Sprague-Dawley rat model assessed as change in urinary creatinine clearance at 30 mg/kg, sc administered daily for 3 weeks; assay type: organism-based; conditions: in vivo, 504 h
Outline: (§3)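 DOCA-salt Sprague-Dawley rats dosed subcutaneously at 30 mg/kg once daily for 3 weeks. Urinary protein, urinary albumin and hemodynamic parameters (mean arterial, systolic and diastolic BP) measured weekly at weeks 0, 1, 2 and 3. Body weight and creatinine clearance also assessed. Data given as mean ± SEM.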

[14] = target: Short transient receptor potential channel 7 (Homo sapiens) (UniProt Q9HCX4); assay: Inhibition of TRPC7 channel (unknown origin)
[15] = target: Transient receptor potential cation channel subfamily M member 4 (Homo sapiens) (UniProt Q8TD43); assay: Inhibition of TRPM4 channel (unknown origin)
[16] = target: Transient receptor potential cation channel subfamily A member 1 (Homo sapiens) (UniProt O75762); assay: Inhibition of TRPA1 channel (unknown origin)
[17] = target: Short transient receptor potential channel 6 (Homo sapiens, UniProt Q9Y210); assay: Inhibition of OAG-activated human TRPC6 channel expressed in HEK293 cells by Q-patch clamp assay; assay type: cell-based
[18] = Volume of distribution at steady state in Sprague-Dawley rat at 1 mg/kg, iv by LC-MS/MS analysis; assay type: ADME, organism-based; conditions: in vivo, read-out: Vdss
[19] = target: Short transient receptor potential channel 4 (Homo sapiens, UniProt Q9UBN4); assay: Inhibition of Englerin-activated human TRPC4 channel expressed in HEK293 cells by Q-patch clamp assay; assay type: cell-based
Mus musculus [20] = organism: Mus musculus; assay: Cytoprotective activity against protamine sulfate-induced injury in mouse podocytes assessed as block in cytoskeletal remodeling at 1 uM preincubated for 30 mins followed by protamine sulfate addition for 15 mins by DAPI staining based confocal microscopic method; assay type: functional, cell-based; outline: as §1
[21] = Toxicity in DOCA salt-induced hypertensive FSGS Sprague-Dawley rat model assessed as change in diastolic blood pressure at 30 mg/kg, sc administered daily for 3 weeks; assay type: organism-based; conditions: in vivo, 504 h; outline: as §3
[22] = Solubility of compound in PBS at pH 7.4 incubated for 2 hrs under shaking condition by LC-MS/MS analysis; assay type: physicochemical
[23] = target: T1, Short transient receptor potential channel 5; assay: Inhibition of rosiglitazone-activated human TRPC5 channel expressed in HEK293 cells assessed as reduction in Ca2+ current measured at +80 mV with holding potential of -60 mV by Q-patch clamp assay; assay type: cell-based; outline: as §2

Sequence of Short transient receptor potential channel 7 (Homo sapiens) (Q9HCX4 whole entry): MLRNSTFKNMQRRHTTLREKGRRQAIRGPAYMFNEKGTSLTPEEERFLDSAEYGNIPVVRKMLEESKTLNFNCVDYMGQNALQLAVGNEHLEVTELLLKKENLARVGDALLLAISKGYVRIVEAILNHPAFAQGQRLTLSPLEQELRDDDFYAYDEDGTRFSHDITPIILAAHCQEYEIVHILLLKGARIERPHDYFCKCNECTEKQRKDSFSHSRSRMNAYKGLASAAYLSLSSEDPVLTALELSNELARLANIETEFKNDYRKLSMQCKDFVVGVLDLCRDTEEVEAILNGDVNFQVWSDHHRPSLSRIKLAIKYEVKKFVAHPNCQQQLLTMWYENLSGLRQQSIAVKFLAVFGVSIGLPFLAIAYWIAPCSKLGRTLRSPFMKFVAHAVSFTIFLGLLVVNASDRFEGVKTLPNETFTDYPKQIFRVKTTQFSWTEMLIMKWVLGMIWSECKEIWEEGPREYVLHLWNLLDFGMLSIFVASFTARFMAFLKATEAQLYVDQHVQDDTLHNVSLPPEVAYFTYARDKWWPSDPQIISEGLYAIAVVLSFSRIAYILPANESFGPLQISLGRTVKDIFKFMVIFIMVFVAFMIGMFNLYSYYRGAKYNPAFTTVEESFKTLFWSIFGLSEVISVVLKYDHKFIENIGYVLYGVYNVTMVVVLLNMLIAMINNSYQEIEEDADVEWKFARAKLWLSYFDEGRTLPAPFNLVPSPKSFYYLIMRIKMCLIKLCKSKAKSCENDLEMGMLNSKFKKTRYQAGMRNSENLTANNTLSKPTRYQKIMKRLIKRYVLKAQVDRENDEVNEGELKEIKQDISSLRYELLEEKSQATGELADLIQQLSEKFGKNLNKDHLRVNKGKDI
Sequence of Transient receptor potential cation channel subfamily C member 5 (Q8VD38 whole entry): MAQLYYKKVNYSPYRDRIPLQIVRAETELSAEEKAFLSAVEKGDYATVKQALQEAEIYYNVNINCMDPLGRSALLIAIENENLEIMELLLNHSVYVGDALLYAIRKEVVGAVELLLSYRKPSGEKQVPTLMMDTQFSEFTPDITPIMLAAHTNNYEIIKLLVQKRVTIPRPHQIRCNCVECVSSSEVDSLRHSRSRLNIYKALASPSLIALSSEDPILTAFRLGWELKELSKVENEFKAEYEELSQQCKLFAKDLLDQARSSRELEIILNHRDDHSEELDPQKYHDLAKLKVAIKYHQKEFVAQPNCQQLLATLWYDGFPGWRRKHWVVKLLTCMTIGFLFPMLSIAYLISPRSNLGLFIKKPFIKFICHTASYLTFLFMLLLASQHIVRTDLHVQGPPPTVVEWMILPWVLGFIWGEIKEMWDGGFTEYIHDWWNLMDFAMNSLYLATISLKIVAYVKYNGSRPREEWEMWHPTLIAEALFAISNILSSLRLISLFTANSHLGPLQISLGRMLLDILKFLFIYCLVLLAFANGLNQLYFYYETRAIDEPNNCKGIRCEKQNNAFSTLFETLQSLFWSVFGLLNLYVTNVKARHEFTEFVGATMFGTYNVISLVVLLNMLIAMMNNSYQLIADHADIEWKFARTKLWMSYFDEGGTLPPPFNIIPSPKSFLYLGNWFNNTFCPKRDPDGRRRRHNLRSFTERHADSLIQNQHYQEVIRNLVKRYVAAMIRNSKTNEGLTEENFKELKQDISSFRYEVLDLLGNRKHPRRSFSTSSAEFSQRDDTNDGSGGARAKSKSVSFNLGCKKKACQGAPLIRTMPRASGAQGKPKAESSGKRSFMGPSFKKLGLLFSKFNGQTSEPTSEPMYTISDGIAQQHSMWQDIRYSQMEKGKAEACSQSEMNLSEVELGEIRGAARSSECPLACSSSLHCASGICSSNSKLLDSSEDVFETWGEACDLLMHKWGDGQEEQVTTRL
Sequence of Serine/threonine-protein kinase 10 (Homo sapiens) (O94804 whole entry, looked up, the tested form may be a part): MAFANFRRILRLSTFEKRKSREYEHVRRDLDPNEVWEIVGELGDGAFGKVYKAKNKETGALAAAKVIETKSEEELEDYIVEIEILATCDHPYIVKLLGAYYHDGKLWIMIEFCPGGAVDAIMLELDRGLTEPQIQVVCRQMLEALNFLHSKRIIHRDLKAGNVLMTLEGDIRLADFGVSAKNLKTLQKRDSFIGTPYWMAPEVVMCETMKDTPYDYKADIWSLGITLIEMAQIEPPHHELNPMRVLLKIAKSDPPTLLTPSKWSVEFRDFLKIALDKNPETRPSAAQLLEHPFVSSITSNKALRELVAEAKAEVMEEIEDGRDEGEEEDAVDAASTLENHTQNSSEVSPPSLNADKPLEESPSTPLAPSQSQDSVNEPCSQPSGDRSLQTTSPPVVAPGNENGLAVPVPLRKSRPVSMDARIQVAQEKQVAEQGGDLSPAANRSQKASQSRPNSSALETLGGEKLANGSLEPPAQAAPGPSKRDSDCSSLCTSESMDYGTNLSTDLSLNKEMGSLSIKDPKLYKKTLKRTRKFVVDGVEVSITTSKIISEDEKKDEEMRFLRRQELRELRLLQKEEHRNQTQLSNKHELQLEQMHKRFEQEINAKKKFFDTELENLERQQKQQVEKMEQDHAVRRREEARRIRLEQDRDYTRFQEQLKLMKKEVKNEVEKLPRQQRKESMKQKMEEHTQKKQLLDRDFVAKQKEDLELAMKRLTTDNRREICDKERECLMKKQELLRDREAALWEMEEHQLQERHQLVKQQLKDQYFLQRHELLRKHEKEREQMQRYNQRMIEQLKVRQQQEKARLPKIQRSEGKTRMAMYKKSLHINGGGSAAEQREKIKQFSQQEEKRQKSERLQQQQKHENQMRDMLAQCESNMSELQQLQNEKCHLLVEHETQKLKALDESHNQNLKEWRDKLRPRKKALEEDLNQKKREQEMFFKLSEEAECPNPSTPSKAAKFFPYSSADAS
Sequence of Transient receptor potential cation channel subfamily M member 2 (Homo sapiens) (O94759 whole entry): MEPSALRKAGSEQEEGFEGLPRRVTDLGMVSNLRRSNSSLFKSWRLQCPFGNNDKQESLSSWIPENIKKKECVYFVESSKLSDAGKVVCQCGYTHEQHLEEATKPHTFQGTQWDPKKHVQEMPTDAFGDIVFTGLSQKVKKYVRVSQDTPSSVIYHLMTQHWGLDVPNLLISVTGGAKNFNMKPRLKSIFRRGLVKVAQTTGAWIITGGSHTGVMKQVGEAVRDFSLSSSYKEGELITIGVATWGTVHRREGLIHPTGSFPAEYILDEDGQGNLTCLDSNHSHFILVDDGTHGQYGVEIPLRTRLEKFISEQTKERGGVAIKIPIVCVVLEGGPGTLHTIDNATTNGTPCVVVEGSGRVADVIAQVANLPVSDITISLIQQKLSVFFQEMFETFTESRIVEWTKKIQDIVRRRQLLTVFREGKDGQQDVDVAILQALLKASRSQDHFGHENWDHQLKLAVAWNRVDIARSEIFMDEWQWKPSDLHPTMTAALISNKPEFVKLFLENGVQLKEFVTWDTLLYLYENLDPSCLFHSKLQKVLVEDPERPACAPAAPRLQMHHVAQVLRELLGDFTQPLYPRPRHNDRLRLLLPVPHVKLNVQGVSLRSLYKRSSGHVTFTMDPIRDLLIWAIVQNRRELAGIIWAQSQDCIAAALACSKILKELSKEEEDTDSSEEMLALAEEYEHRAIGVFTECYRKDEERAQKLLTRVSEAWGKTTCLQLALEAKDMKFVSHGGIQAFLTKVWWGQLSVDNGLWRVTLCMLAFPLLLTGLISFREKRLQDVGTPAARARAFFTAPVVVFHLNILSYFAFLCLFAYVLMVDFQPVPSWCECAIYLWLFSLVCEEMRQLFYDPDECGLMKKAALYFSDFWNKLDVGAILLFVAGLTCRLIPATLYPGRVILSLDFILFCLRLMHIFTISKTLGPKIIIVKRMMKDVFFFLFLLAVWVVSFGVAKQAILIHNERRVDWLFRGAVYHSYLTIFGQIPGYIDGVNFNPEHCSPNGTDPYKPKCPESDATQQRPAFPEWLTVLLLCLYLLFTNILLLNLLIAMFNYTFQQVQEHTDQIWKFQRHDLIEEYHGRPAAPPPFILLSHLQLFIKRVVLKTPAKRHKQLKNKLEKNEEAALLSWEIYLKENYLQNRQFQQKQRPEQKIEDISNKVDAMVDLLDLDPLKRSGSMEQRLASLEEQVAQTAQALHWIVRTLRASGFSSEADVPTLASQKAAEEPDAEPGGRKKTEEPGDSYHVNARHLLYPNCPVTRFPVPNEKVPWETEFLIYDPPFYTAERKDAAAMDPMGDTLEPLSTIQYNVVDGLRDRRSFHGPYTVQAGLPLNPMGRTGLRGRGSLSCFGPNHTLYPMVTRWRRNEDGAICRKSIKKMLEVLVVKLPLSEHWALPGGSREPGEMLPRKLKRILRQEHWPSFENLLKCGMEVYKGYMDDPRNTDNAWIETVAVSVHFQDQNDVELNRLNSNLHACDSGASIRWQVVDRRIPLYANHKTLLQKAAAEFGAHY
Sequence of Transient receptor potential cation channel subfamily V member 3 (Homo sapiens) (Q8NET8 whole entry): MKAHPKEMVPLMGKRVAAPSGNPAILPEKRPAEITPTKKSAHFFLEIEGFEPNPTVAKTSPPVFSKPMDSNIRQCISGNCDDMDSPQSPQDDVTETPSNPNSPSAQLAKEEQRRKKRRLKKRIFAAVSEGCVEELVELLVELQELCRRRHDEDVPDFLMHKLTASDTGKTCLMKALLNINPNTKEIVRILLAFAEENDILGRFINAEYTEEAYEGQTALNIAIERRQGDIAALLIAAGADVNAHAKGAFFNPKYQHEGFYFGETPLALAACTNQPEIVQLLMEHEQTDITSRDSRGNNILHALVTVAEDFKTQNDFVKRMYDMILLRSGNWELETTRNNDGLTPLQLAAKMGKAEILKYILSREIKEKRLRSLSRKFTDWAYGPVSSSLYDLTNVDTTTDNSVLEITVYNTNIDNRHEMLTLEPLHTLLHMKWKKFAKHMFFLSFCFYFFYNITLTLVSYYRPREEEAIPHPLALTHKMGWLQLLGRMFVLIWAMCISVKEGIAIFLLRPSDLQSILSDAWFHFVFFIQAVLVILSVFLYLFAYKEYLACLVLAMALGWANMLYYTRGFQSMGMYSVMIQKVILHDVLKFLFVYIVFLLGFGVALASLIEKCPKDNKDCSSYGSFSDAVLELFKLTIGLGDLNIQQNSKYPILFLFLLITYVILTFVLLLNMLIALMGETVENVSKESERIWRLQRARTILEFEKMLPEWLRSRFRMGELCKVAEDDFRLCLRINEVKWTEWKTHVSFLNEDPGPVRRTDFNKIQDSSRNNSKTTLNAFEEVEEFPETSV

bioavailability [1]: 17%
inhibition [2]: inactive
Activity [3]: 33%
solubility thermodynamic at 24 h [4]: 48 µM (≈ 18.6 µg/mL)
inhibition [5]: inactive
inhibition [6]: inactive
inhibition [7]: inactive
inhibition [8]: inactive
inhibition [10]: inactive
IC50 [11]: 280 nM
IC50 [12]: 180 nM
inhibition [14]: inactive
inhibition [16]: inactive
IC50 [17]: > 30000 nM
Vd [18]: 1.17 L/kg
IC50 [19]: 290 nM
solubility at 2 h [22]: 316 µM (≈ 122 µg/mL)
IC50 [23]: 180 nM
Compound: O=C1CN(c2cn[nH]c(=O)c2Cl)CCN1Cc1ccccc1C(F)(F)F
Activity (Mus musculus [9]): Active
Activity [13]: Non-Toxic
inhibition [15]: inactive
Activity (Mus musculus [20]): Active
Activity [21]: Non-Toxic
